According to ChEMBL document CHEMBL2203229, “Structure Activity Relationship Study of the Cleistriosides and Cleistetrosides for Antibacterial/Anticancer Activity” (ACS Med Chem Lett, 2012):
Values after ≈ are worked out from the molar mass of the structure shown. Active and inactive are the calls of the source. The rule behind the calls is not given here.

Experiments:
A498 = assay: Growth inhibition of human A498 cells at 10 uM after 48 hrs by sulforhodamine B assay; assay type: functional, cell-based
CAKI-1 = assay: Growth inhibition of human CAKI-1 cells at 10 uM after 48 hrs by sulforhodamine B assay; assay type: functional, cell-based
HT-29 = assay: Growth inhibition of human HT-29 cells at 10 uM after 48 hrs by sulforhodamine B assay; assay type: functional, cell-based
OVCAR-3 = assay: Growth inhibition of human OVCAR3 cells at 10 uM after 48 hrs by sulforhodamine B assay; assay type: functional, cell-based
Escherichia coli [1] = assay: Antibacterial activity against Escherichia coli K-12 MG1655 assessed as growth inhibition after 16 hrs by broth dilution method; assay type: functional; settings: K-12 substr. MG1655, 16 h
Method in brief: (§1)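 Strains grown overnight in LB, diluted 10-fold, shaken at 37 °C for 45 min–1 h (~10⁸ CFU/mL), then diluted ~1000-fold to ~10⁵ CFU/mL. Broth dilution in LB: 20 mM DMSO stocks, 1:2 serial dilutions giving seven concentrations, inoculum added 1:1. OD600 read with shaking.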

NCI-H460 [2] = assay: Cytotoxicity against human NCI-H460 cells assessed as inhibition of cell viability by MTT assay; assay type: functional, cell-based
Method in brief: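 NCI-H460 cells in RPMI 1640 with 10% FBS and 2 mM glutamine at 37 °C, 5% CO₂. Seeded at 10,000 cells/well for 12 h, then dosed in 1% FBS medium (DMSO below 0.1% final). MTT (10 µL of 5 mg/mL) for 4 h, formazan dissolved in DMSO for 45 min, absorbance at 562 nm. Triplicate wells, at least three runs (N = 9).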

HCT-15 = assay: Growth inhibition of human HCT15 cells at 10 uM after 48 hrs by sulforhodamine B assay; assay type: functional, cell-based
MCF7 = assay: Growth inhibition of human MCF7 cells at 10 uM after 48 hrs by sulforhodamine B assay; assay type: functional, cell-based
PC-3 = assay: Growth inhibition of human PC3 cells at 10 uM after 48 hrs by sulforhodamine B assay; assay type: functional, cell-based
SR = assay: Growth inhibition of human SR cells at 10 uM after 48 hrs by sulforhodamine B assay; assay type: functional, cell-based
SF-539 = assay: Growth inhibition of human SF539 cells at 10 uM after 48 hrs by sulforhodamine B assay; assay type: functional, cell-based
SK-MEL-5 = assay: Growth inhibition of human SK-MEL-5 cells at 10 uM after 48 hrs by sulforhodamine B assay; assay type: functional, cell-based
SNB-75 = assay: Growth inhibition of human SNB75 cells at 10 uM after 48 hrs by sulforhodamine B assay; assay type: functional, cell-based
A549 = assay: Growth inhibition of human A549 cells at 10 uM after 48 hrs by sulforhodamine B assay; assay type: functional, cell-based
[3] = Antibacterial activity against Bacillus subtilis JH642 containing trpC2 pheA1 assessed as growth inhibition after 16 hrs by broth dilution method; assay type: functional, Bacillus subtilis subsp. subtilis str. JH642; method in brief: as §1
NCI-H460 [4] = assay: Growth inhibition of human NCI-H460 cells at 10 uM after 48 hrs by sulforhodamine B assay; assay type: functional, cell-based
NCI/ADR-RES = assay: Growth inhibition of human NCI-ADR-RES cells at 10 uM after 48 hrs by sulforhodamine B assay; assay type: functional, cell-based
MDA-MB-435 = assay: Growth inhibition of human MDA-MB-435 cells at 10 uM after 48 hrs by sulforhodamine B assay; assay type: functional, cell-based
DU-145 = assay: Growth inhibition of human DU145 cells at 10 uM after 48 hrs by sulforhodamine B assay; assay type: functional, cell-based
RPMI-8226 = assay: Growth inhibition of human RPMI8226 cells at 10 uM after 48 hrs by sulforhodamine B assay; assay type: functional, cell-based
BT-549 = assay: Growth inhibition of human BT549 cells at 10 uM after 48 hrs by sulforhodamine B assay; assay type: functional, cell-based
Escherichia coli [5] = assay: Antibacterial activity against Escherichia coli K-12 BAS901 harboring genetically modified imp-4213, zab4292::Tn5 assessed as growth inhibition after 16 hrs by broth dilution method; assay type: functional; settings: K-12 BAS901, 16 h
Method in brief: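 Kanamycin-resistant strain grown overnight in LB with kanamycin 50 µg/mL, diluted 10-fold, then shaken at 37 °C for 45 min–1 h (~10⁸ CFU/mL). Diluted ~1000-fold to 10⁵ CFU/mL in LB. DMSO stocks (20 mM) prepared as 4X working solutions in LB. Seven 1:2 serial dilutions mixed with equal-volume inoculum. OD600 read with shaking.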

SMILES | growth inhibition (GI) (A498) | growth inhibition (GI) (CAKI-1) | growth inhibition (GI) (HT-29) | growth inhibition (GI) (OVCAR-3) | MIC (Escherichia coli [1]) [µM] | IC50 (NCI-H460 [2]) [µM] | growth inhibition (GI) (HCT-15) | growth inhibition (GI) (MCF7) | growth inhibition (GI) (PC-3) | growth inhibition (GI) (SR) | growth inhibition (GI) (SF-539) | growth inhibition (GI) (SK-MEL-5) | growth inhibition (GI) (SNB-75) | growth inhibition (GI) (A549) | MIC [3] [µM] | growth inhibition (GI) (NCI-H460 [4]) | growth inhibition (GI) (NCI/ADR-RES) | growth inhibition (GI) (MDA-MB-435) | growth inhibition (GI) (DU-145) | growth inhibition (GI) (RPMI-8226) | further results
CCCCCCCCCCCCO[C@@H]1O[C@@H](C)[C@H](O[C@@H]2O[C@@H](C)[C@H](OC(C)=O)[C@@H](O[C@@H]3O[C@@H](C)[C@H](O)[C@@H](O[C@@H]4O[C@@H](C)[C@H](O)[C@@H](O)[C@H]4O)[C@H]3OC(C)=O)[C@H]2O)[C@@H](O)[C@H]1O | inactive | inactive | inactive | inactive | > 64 | 15.4 | inactive | inactive | inactive | inactive | inactive | inactive | inactive | inactive | 8 (≈ 6.84 µg/mL) | inactive | inactive | inactive | inactive | inactive | growth inhibition (GI) (BT-549): inactive; MIC (Escherichia coli [5]): 16 µM (≈ 13.7 µg/mL)
CCCCCCCCCCCCO[C@@H]1O[C@@H](C)[C@H](O[C@@H]2O[C@@H](C)[C@H](OC(C)=O)[C@@H](O[C@@H]3O[C@@H](C)[C@H](OC(C)=O)[C@@H](O[C@@H]4O[C@@H](C)[C@H](O)[C@@H](O)[C@H]4O)[C@H]3OC(C)=O)[C@H]2O)[C@@H](O)[C@H]1O | inactive | inactive | inactive | inactive | > 64 | 12.2 | inactive | inactive | inactive | inactive | inactive | inactive | inactive | inactive | 8 (≈ 7.18 µg/mL) | inactive | inactive | inactive | inactive | inactive | growth inhibition (GI) (BT-549): inactive; MIC (Escherichia coli [5]): > 64 µM
CCCCCCCCCCCCO[C@@H]1O[C@@H](C)[C@H](O[C@@H]2O[C@@H](C)[C@H](OC(C)=O)[C@@H](O[C@@H]3O[C@@H](C)[C@H](O)[C@@H](O[C@@H]4O[C@@H](C)[C@H](OC(C)=O)[C@@H](O)[C@H]4O)[C@H]3OC(C)=O)[C@H]2O)[C@@H](O)[C@H]1O | inactive | inactive | inactive | inactive | > 64 | 16.5 | inactive | inactive | inactive | inactive | inactive | inactive | inactive | inactive | 8 (≈ 7.18 µg/mL) | inactive | inactive | inactive | inactive | inactive | growth inhibition (GI) (BT-549): inactive; MIC (Escherichia coli [5]): 16 µM (≈ 14.4 µg/mL)
